We go through two molecules from ChEMBL document CHEMBL5653625, “P21-Activated Kinase Inhibitors FRAX486 and IPA3: Inhibition of Prostate Stromal Cell Growth and Effects on Smooth Muscle Contraction in the Human Prostate” (PLoS One, 2016).

The species named for series [1] is Homo sapiens. Nature of the series: Inhibition of endothelin-1 induced prostate cancer patient derived human Prostate gland strips contraction assessed as reduction in KCl-induced contraction at 10 uM by organ-bath analysis. Format: functional, tissue-based. An outline of the steps: (§1)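 Human prostate strips (6 x 3 x 3 mm) in aerated (95% O2/5% CO2) Krebs-Henseleit, 37°C, pH 7.4, resting tone 4.9 mN after 45 min equilibration; reference contraction to 80 mM KCl, washout, then inhibitor or DMSO added before cumulative noradrenaline, phenylephrine or endothelin concentration-response curves or EFS frequency-response curves; tension expressed as % of KCl contraction.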

For series [2], the species on record is Homo sapiens. Nature of the series: Inhibition of endothelin-1 induced prostate cancer patient derived human Prostate gland strips contraction assessed as reduction in KCl-induced contraction at 30 uM by organ-bath analysis. Format: functional, tissue-based. The procedure, abridged: as §1
The species entered for series [3] is Homo sapiens. The series can be described thus: Inhibition of electric field stimulation induced prostate cancer patient derived human Prostate gland strips contraction assessed as reduction in KCl-induced contraction at 30 uM at 2 to 32 Hz frequency by organ-bath analysis. Format: functional, tissue-based. An outline of the steps:
as §1

The species entered for series [4] is Homo sapiens. The series can be described thus: Inhibition of noradrenaline induced prostate cancer patient derived human Prostate gland strips contraction assessed as reduction in KCl-induced contraction at 30 uM by organ-bath analysis. Format: functional, tissue-based. An outline of the steps: as §1
Series [5] in a line: Cytotoxicity against human WPMY-1 cells assessed as reduction in cell viability at 1 to 10 uM incubated for 24 hrs by WST-8 assay. Format: toxicity, cell-based. Conditions: wpmy-1, 24 h, dose 1-10 µM.
In series [6] the test system is WPMY-1. The series can be described thus: Inhibition of actin filament organization in human WPMY-1 cells at 1 uM incubated for 24 hrs by FITC-coupled phalloidin staining based laser scanning microscopy. The format is functional, cell-based. An outline of the steps: (§2)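 Serum-starved WPMY-1 cells grown on chamber slides with inhibitor (1–10 µM) or DMSO for 24 h, then stained for F-actin with FITC-labeled phalloidin and imaged by laser scanning confocal microscopy; filament bundles, protrusions and cell shape judged visually against solvent controls; representative images from 5 independent experiments.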

Series [7] concerns WPMY-1. The series can be described thus: Inhibition of actin filament organization in human WPMY-1 cells at 1 to 10 uM incubated for 24 hrs by FITC-coupled phalloidin staining based laser scanning microscopy. As to conditions: dose 1-10 µM. The format is functional, cell-based. An outline of the steps:
as §2

The species entered for series [8] is Homo sapiens. Nature of the series: Inhibition of endothelin-2 induced prostate cancer patient derived human Prostate gland strips contraction assessed as reduction in KCl-induced contraction at 30 uM by organ-bath analysis. The format is functional, tissue-based. The procedure, abridged: as §1
Series [9] can be described thus: Effect on DISC1 knockdown-elicited synaptic changes in rat cortical neurons assessed as prevention of spine size reduction preincubated for 60 mins followed by APV WD solution addition and measured after 20 mins by immunofluorescence analysis. Format: functional, cell-based. Conditions: cortical neurone.
Series [10] is filed under the species Homo sapiens. Nature of the series: Inhibition of electric field stimulation induced prostate cancer patient derived human Prostate gland strips contraction assessed as reduction in KCl-induced contraction at 10 uM by organ-bath analysis. The format is functional, tissue-based. The procedure, abridged: as §1
Series [11] is described as follows: Cytotoxicity against human WPMY-1 cells assessed as reduction in cell proliferation at 1 to 10 uM incubated for 24 hrs by EdU incorporation assay. The format is toxicity, cell-based. Also noted: scale not given: the % may be the effect or the level left. Conditions: wpmy-1, 24 h, dose 1-10 µM.
The subject of series [12] is WPMY-1. Nature of the series: Inhibition of actin filament organization in human WPMY-1 cells assessed as degeneration of protrusions at 1 uM incubated for 24 hrs by FITC-coupled phalloidin staining based laser scanning microscopy. The format is functional, cell-based. An outline of the steps:
as §2

The nature of series [13]: Inhibition of actin filament organization in human WPMY-1 cells assessed as rounded cell shape without protrusion at 5 to 10 uM incubated for 24 hrs by FITC-coupled phalloidin staining based laser scanning microscopy. The format is functional. As to conditions: dose 5-10 µM. An outline of the steps:
as §2

The target of series [14] is Serine/threonine-protein kinase PAK 3 (Homo sapiens, UniProt O75914). The series can be described thus: Inhibition of full length PAK3 (unknown origin) assessed s reduction in substrate phosphorylation using peptide as substrate by FRET based Z-LYTE kinase assay.
Series [15] in a line: Cytotoxicity against human WPMY-1 cells assessed as cell survival rate at 5 to 10 uM incubated for 48 to 72 hrs by WST-8 assay. Format: toxicity, cell-based. Conditions: dose lower 5 µM, time lower 48 hrs, dose upper 10 µM, time upper 72 hrs, read-out: Survival. An outline of the steps:
(§3)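 WPMY-1 human prostate stromal cells kept in RPMI 1640 with 10% FCS and 1% penicillin/streptomycin, 37°C, 5% CO2; switched to FCS-free medium before treatment. Seeded 20,000 cells/well, grown 24 h, then exposed to inhibitor or DMSO (1, 5, 10 µM) for 24, 48 or 72 h with separate controls per period. WST-8 (CCK-8) added, absorbance 450 nm after 2 h at 37°C; 5 independent experiments, means ±SEM.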

Series [16] is described as follows: Cytotoxicity against human WPMY-1 cells assessed as reduction in cell viability at 1 to 10 uM incubated for 24 to 72 hrs by WST-8 assay. Format: toxicity, cell-based. As to conditions: wpmy-1, 10 µM, TDE = time-dependent effect, dose lower 1 µM, time lower 24 hrs, dose upper 10 µM, time upper 72 hrs. In general terms: Tetrazolium dyes change colour on reduction, which living cells bring about.

In series [17] the test system is WPMY-1. The series can be described thus: Inhibition of actin filament organization in human WPMY-1 cells assessed as reduction in degree of actin polymerization at 1 uM incubated for 24 hrs by FITC-coupled phalloidin staining based laser scanning microscopy. The format is functional, cell-based. The procedure, abridged: as §2
For series [18], the target named is Serine/threonine-protein kinase PAK 2 (Homo sapiens, UniProt Q13177). The series can be described thus: Inhibition of full length PAK2 (unknown origin) assessed s reduction in substrate phosphorylation using peptide as substrate by FRET based Z-LYTE kinase assay.
The nature of series [19]: Cytotoxicity against human WPMY-1 cells assessed as cell survival rate at 1 uM incubated for 24 hrs by WST-8 assay. Format: toxicity, cell-based. As to conditions: read-out: Survival. The procedure, abridged:
as §3

Series [20] is filed under the species Homo sapiens. The series can be described thus: Inhibition of phenylephrine induced prostate cancer patient derived human Prostate gland strips contraction assessed as reduction in KCl-induced contraction at 30 uM by organ-bath analysis. Format: functional, tissue-based. The procedure, abridged:
as §1

Series [21] is filed under the species Homo sapiens. Nature of the series: Inhibition of noradrenaline induced prostate cancer patient derived human Prostate gland strips contraction assessed as reduction in KCl-induced contraction at 300 uM by organ-bath analysis. The format is functional, tissue-based. The procedure, abridged: as §1
The species entered for series [22] is Homo sapiens. The series can be described thus: Inhibition of electric field stimulation induced prostate cancer patient derived human Prostate gland strips contraction assessed as reduction in KCl-induced contraction at 100 uM by organ-bath analysis. The format is functional, tissue-based. The procedure, abridged:
as §1

A short description of series [23]: Cytotoxicity against human WPMY-1 cells assessed as cell survival rate at 10 uM incubated for 48 to 72 hrs by WST-8 assay. The format is toxicity, cell-based. Conditions: time 48-72 hrs, read-out: Survival. The procedure, abridged:
as §3

The species entered for series [24] is Homo sapiens. The series can be described thus: Inhibition of phenylephrine induced prostate cancer patient derived human Prostate gland strips contraction assessed as reduction in KCl-induced contraction at 300 uM by organ-bath analysis. Format: functional, tissue-based. An outline of the steps: as §1
For series [25], the species on record is Homo sapiens. The series can be described thus: Inhibition of electric field stimulation induced prostate cancer patient derived human Prostate gland strips contraction assessed as reduction in KCl-induced contraction at 300 uM at 32 Hz frequency by organ-bath analysis. Format: functional, tissue-based. The procedure, abridged:
as §1

Series [26] can be described thus: Cytotoxicity against human WPMY-1 cells assessed as cell survival rate at 1 uM incubated for 24 to 72 hrs by WST-8 assay. Format: toxicity, cell-based. Conditions: time 24-72 hrs, read-out: Survival. An outline of the steps:
as §3

Activity calls are given as the source filed them. The calls are words filed in the database; no cut-off is given here.

Chain of Serine/threonine-protein kinase PAK 2 (Q13177 whole entry): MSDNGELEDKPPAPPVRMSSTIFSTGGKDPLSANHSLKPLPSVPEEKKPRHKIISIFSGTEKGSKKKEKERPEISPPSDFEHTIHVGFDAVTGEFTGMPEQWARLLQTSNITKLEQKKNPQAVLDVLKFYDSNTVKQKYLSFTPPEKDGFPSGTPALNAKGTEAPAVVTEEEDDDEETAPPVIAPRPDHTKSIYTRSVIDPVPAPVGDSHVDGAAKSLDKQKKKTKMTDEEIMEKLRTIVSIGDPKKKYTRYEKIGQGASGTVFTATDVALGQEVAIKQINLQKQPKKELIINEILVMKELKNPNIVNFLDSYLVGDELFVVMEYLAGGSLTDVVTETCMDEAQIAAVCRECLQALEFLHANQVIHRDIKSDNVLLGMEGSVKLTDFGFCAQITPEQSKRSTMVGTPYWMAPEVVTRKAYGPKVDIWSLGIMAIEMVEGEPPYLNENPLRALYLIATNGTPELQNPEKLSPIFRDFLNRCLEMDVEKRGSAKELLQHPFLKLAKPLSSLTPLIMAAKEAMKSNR
Chain of Serine/threonine-protein kinase PAK 3 (O75914 whole entry): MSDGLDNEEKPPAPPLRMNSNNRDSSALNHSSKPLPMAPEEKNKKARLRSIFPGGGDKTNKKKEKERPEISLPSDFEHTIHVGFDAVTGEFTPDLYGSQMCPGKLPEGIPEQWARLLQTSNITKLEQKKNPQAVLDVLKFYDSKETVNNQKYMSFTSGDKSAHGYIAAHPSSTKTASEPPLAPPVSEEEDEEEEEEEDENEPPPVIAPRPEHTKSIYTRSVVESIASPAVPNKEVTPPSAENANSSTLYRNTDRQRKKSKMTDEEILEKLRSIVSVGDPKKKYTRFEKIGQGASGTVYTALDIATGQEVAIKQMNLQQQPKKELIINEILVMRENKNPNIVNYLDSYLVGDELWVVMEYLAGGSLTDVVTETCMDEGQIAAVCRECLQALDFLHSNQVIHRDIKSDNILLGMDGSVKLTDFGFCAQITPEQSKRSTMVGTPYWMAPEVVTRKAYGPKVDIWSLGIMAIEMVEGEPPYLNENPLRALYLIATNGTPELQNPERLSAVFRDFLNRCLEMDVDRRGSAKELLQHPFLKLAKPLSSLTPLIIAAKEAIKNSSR

The EC50 is the concentration at which the effect is half-maximal. The term IC50 denotes the concentration at which inhibition is half-maximal. `CCn1c(=O)c(-c2ccc(Cl)cc2Cl)cc2cnc(Nc3ccc(N4CCNCC4)c(F)c3)nc21`: the inhibition result in series [1], in [4], in [10] and in [20] was “inactive” throughout. For the same molecule, the inhibition result in series [2], in series [3], in series [6], in series [8], in [12] and in series [17] was “Active” each time. The Activity entry was “Dose-Dependent Effect” in series [5], 45% in series [11] and “Tde” in series [16]. Besides, the inhibition result in series [7] was “Dose-Dependent Effect”. In series [9], the EC50 stood at 500 nM. The “inhibition (INH)” value in series [13] came to 100%. Moreover, the IC50 in series [14] and in series [18] was 10 nM each time. Further, in [15], the viability at up to 10 µM is 1%. In addition, the viability at 24 h, 1 µM in series [19] is 55%.
As to `Oc1ccc2ccccc2c1SSc1c(O)ccc2ccccc12`, the Activity result in series [5] is on record as “Dose-Dependent Effect”; in series [11], 41%; in series [16] it was “Tde”. For the same molecule, the inhibition entry in series [21], in series [22] and in series [24] was “inactive” in each case. The inhibition result in series [6], in [12], in series [25] and in series [17] was “Active” each time. Also, in series [23], the viability at 10 µM turned out to be 1%. In addition, the inhibition entry in series [7] was “Dose-Dependent Effect”. In series [13], the “inhibition (INH)” value is 100%. The viability at 1 µM in [26] worked out at 55%.
